Laboratory results from ChEMBL document CHEMBL4406880, “Design, synthesis, and bioactivity of dihydropyrimidine derivatives as kinesin spindle protein inhibitors” (Bioorg Med Chem, 2019).

Experiments:
Type in all cases: functional
A498 = assay: Growth inhibition of human A498 cells assessed as cell viability at 1 uM incubated for 48 hrs by sulforhodamine B assay; settings: A498, 48 h, read-out: Activity
Outline: (§1)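 NCI-60 five-dose mode: five tenfold dilutions (0.01, 0.1, 1, 10, 100 µM) are applied for 48 h to cells in RPMI 1640 with 5% FBS at 37 °C. Endpoint is TCA fixation with sulforhodamine B read at 515 nm. % growth comes from the 0 h and control absorbances. GI50 is the concentration giving a 50% reduction in net cell growth.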

SK-MEL-5 [1] = assay: Growth inhibition of human SK-MEL-5 cells assessed as cell viability at 0.1 uM incubated for 48 hrs by sulforhodamine B assay; settings: SK-MEL-5, 48 h, read-out: Activity
NCI/ADR-RES = assay: Growth inhibition of human NCI/ADR-RES cells assessed as cell viability at 0.001 uM incubated for 48 hrs by sulforhodamine B assay relative to control; settings: read-out: Activity
SNB-75 = assay: Growth inhibition of human SNB75 cells assessed as cell viability at 100 uM incubated for 48 hrs by sulforhodamine B assay; settings: SNB-75, 48 h, read-out: Activity
SK-MEL-28 [2] = assay: Growth inhibition of human SK-MEL-28 cells assessed as cell viability at 0.1 uM incubated for 48 hrs by sulforhodamine B assay; settings: SK-MEL-28, 48 h, read-out: Activity
SK-MEL-5 [3] = assay: Growth inhibition of human SK-MEL-5 cells incubated for 48 hrs by sulforhodamine B assay; settings: SK-MEL-5, 48 h
Outline: (§2)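 NCI-60 five-dose SRB assay. Cells were exposed for 48 h to tenfold dilutions of 0.01, 0.1, 1, 10 and 100 µM, in RPMI 1640 with 5% FBS. Plates fixed with TCA at the time of drug addition served as the time-zero reference. GI50 is the concentration giving a 50% reduction in net growth. TGI is total growth inhibition. LC50 is a net 50% loss of the initial cells.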

DU-145 = assay: Growth inhibition of human DU145 cells assessed as cell viability at 100 uM incubated for 48 hrs by sulforhodamine B assay; settings: DU-145, 48 h, read-out: Activity
OVCAR-8 = assay: Growth inhibition of human OVCAR8 cells assessed as cell viability at 0.1 uM incubated for 48 hrs by sulforhodamine B assay; settings: OVCAR-8, 48 h, read-out: Activity
SF-539 = assay: Growth inhibition of human SF539 cells assessed as cell viability at 100 uM incubated for 48 hrs by sulforhodamine B assay; settings: SF-539, 48 h, read-out: Activity
OVCAR-3 = assay: Growth inhibition of human OVCAR3 cells assessed as cell viability at 100 uM incubated for 48 hrs by sulforhodamine B assay; settings: OVCAR-3, 48 h, read-out: Activity
SW-620 = assay: Growth inhibition of human SW620 cells assessed as cell viability at 0.1 uM incubated for 48 hrs by sulforhodamine B assay; settings: SW-620, 48 h, read-out: Activity
KM12 = assay: Growth inhibition of human KM12 cells assessed as cell viability at 100 uM incubated for 48 hrs by sulforhodamine B assay; settings: KM12, 48 h, read-out: Activity
NCI-H23 [4] = assay: Growth inhibition of human NCI-H23 cells assessed as cell viability at 1 uM incubated for 48 hrs by sulforhodamine B assay; settings: NCI-H23, 48 h, read-out: Activity
NCI-H23 [5] = assay: Growth inhibition of human NCI-H23 cells assessed as cell viability at 0.1 uM incubated for 48 hrs by sulforhodamine B assay; settings: NCI-H23, 48 h, read-out: Activity
SK-OV-3 = assay: Growth inhibition of human SKOV3 cells assessed as cell viability at 0.001 uM incubated for 48 hrs by sulforhodamine B assay relative to control; settings: SK-OV-3, 48 h, read-out: Activity
A549 [6] = assay: Growth inhibition of human A549/ATCC cells incubated for 48 hrs by sulforhodamine B assay; settings: A549, 48 h; outline: as §1
SK-MEL-28 [7] = assay: Growth inhibition of human SK-MEL-28 cells incubated for 48 hrs by sulforhodamine B assay; settings: SK-MEL-28, 48 h; outline: as §2
A549 [8] = assay: Growth inhibition of human A549/ATCC cells assessed as cell viability at 100 uM incubated for 48 hrs by sulforhodamine B assay; settings: A549, 48 h, read-out: Activity; outline: as §1
RXF 393 = assay: Growth inhibition of human RXF393 cells assessed as cell viability at 100 uM incubated for 48 hrs by sulforhodamine B assay; settings: RXF 393, 48 h, read-out: Activity
HL-60(TB) = assay: Growth inhibition of human HL-60(TB) cells assessed as cell viability at 1 uM incubated for 48 hrs by sulforhodamine B assay; settings: HL-60, 48 h, read-out: Activity
Outline: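 NCI-60 five-dose assay, SRB end-point, same culture conditions. Compound is tested at tenfold dilutions of 0.01, 0.1, 1, 10 and 100 µM for 48 h at 37 °C, with DMSO/PBS vehicle controls. Percentage growth at each concentration is taken against untreated cells and a time-zero plate. GI50 is 50% net growth decrease, TGI is total growth inhibition, and LC50 is 50% loss of initial cells.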

LOX IMVI = assay: Growth inhibition of human LOXIMVI cells assessed as cell viability at 1 uM incubated for 48 hrs by sulforhodamine B assay; settings: read-out: Activity
ACHN = assay: Growth inhibition of human ACHN cells assessed as cell viability at 100 uM incubated for 48 hrs by sulforhodamine B assay; settings: read-out: Activity; outline: as §1
HCC 2998 = assay: Growth inhibition of human HCC2998 cells incubated for 48 hrs by sulforhodamine B assay; settings: HCC 2998, 48 h; outline: as §1
786-0 = assay: Growth inhibition of human 786-0 cells incubated for 48 hrs by sulforhodamine B assay; settings: 786-0, 48 h; outline: as §1
[9] = read-out: LC50 (the source's name)
[10] = read-out: pLC50 (the source's name) (converted)

CC1=C(C(=O)OCc2ccccc2)C(c2ccc3c(c2)OCO3)n2c(nc3ccccc32)N1 (racemic)
viability at 1 µM (A498): 15%
viability at 0.1 µM (SK-MEL-5 [1]): 98%
viability at 0.001 µM (NCI/ADR-RES): 93%
viability at 100 µM (SNB-75): -24%
viability at 0.1 µM (SK-MEL-28 [2]): 93%
GI50 (SK-MEL-5 [3]; read-out: GI50): 0.54 µM
CC50 (SK-MEL-5 [3]; [9]): > 100 µM
TGI (SK-MEL-5 [3]; read-out: TGI): > 100 µM
GI50 (SK-MEL-5 [3]; read-out: pGI50 (converted)): 0.537 µM
CC50 (SK-MEL-5 [3]; [10]): > 100 µM
TGI (SK-MEL-5 [3]; read-out: pTGI): > 100 µM
viability at 100 µM (DU-145): 41%
viability at 0.1 µM (OVCAR-8): 97%
viability at 100 µM (SF-539): 13%
viability at 100 µM (OVCAR-3): -10%
viability at 0.1 µM (SW-620): 89%
viability at 100 µM (KM12): 18%
viability at 1 µM (NCI-H23 [4]): 54%
viability at 0.1 µM (NCI-H23 [5]): 92%
viability at 0.001 µM (SK-OV-3): 99%
GI50 (A549 [6]; read-out: GI50): 0.68 µM
CC50 (A549 [6]; [9]): > 100 µM
TGI (A549 [6]; read-out: TGI): > 100 µM
GI50 (A549 [6]; read-out: pGI50 (converted)): 0.676 µM
CC50 (A549 [6]; [10]): > 100 µM
TGI (A549 [6]; read-out: pTGI): > 100 µM
GI50 (SK-MEL-28 [7]; read-out: GI50): > 100 µM
LC50 (SK-MEL-28 [7]; read-out: LC50): > 100 µM
TGI (SK-MEL-28 [7]; read-out: TGI): > 100 µM
GI50 (SK-MEL-28 [7]; read-out: pGI50 (converted)): > 100 µM
LC50 (SK-MEL-28 [7]; read-out: pLC50 (converted)): > 100 µM
TGI (SK-MEL-28 [7]; read-out: pTGI): > 100 µM
viability at 100 µM (A549 [8]): 10%
viability at 100 µM (RXF 393): 15%
viability at 1 µM (HL-60(TB)): 8%
viability at 1 µM (LOX IMVI): 35%
viability at 100 µM (ACHN): 35%
GI50 (HCC 2998; read-out: GI50): 11 µM
LC50 (HCC 2998; read-out: LC50): > 100 µM
TGI (HCC 2998; read-out: TGI): > 100 µM
GI50 (HCC 2998; read-out: pGI50 (converted)): 11 µM
LC50 (HCC 2998; read-out: pLC50 (converted)): > 100 µM
TGI (HCC 2998; read-out: pTGI): > 100 µM
GI50 (786-0; read-out: GI50): 0.47 µM
CC50 (786-0; [9]): > 100 µM
TGI (786-0; read-out: TGI): > 100 µM
GI50 (786-0; read-out: pGI50 (converted)): 0.468 µM
CC50 (786-0; [10]): > 100 µM
TGI (786-0; read-out: pTGI): > 100 µM
